Test results published in ChEMBL document CHEMBL2021842, “COMPARE analysis of the toxicity of an iminoquinone derivative of the imidazo[5,4-f]benzimidazoles with NAD(P)H:quinone oxidoreductase 1 (NQO1) activity and computational docking of quinones as NQO1 substrates” (Bioorg Med Chem, 2012).

Key:
[1] = tested on: HeLa; assay: Cytotoxicity against human HeLa cells assessed as reduction in mean cell viability after 72 hrs by MTT assay; type: functional, cell-based
How it was run: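 HeLa-CCL-2 cells in DMEM with 10% heat-inactivated FBS, 2 mM L-glutamine and nonessential amino acids. Plated at 1000 cells/well with 24 h adherence. Treated in ethanol (1% final) for 72 h at 37 °C under 5% CO₂, with ethanol controls. Absorbance of DMSO-dissolved formazan at 550 nm, 690 nm reference. IC₅₀ by nonlinear regression of percent viability.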

[2] = tested on: DU-145; assay: Cytotoxicity against human DU145 cells assessed as reduction in mean cell viability after 72 hrs by MTT assay; type: functional, cell-based; conditions: DU-145, 72 h
How it was run: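 DU-145 prostate cells in RPMI-1640 with 10% heat-inactivated FBS, penicillin–streptomycin and 2 mM L-glutamine. Seeded at 2000 cells/well and left 24 h to adhere. Compound added in ethanol (1% final) for 72 h at 37 °C, 5% CO₂, with ethanol-only controls. Formazan dissolved in DMSO and read at 550 nm (690 nm reference). IC₅₀ derived by nonlinear regression of viability versus vehicle.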

[3] = Cytotoxicity against human GM00637 cells assessed as reduction in mean cell viability after 72 hrs by MTT assay; type: cell-based; conditions: GM00637, 72 h
How it was run: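 SV40-transformed normal skin fibroblasts (GM00637) in MEM Eagle–Earle BSS with 15% heat-inactivated FBS, 2 mM L-glutamine, 2× amino acids and vitamins. Seeded at 10,000 cells/well and left 24 h to adhere. Ethanol-delivered compound (1% final) for 72 h at 37 °C, 5% CO₂. MTT formazan in DMSO read at 550/690 nm. Viability relative to vehicle; IC₅₀ by nonlinear regression.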

| Structure (SMILES) | IC50 [1] [µM] | IC50 [2] [µM] | IC50 [3] [µM] |
| --- | --- | --- | --- |
| O=C1c2nc3n(c2C(=O)c2c1nc1n2CCCC1)CCCC3 | 3.33 | 1.73 | > 5 |
| O=C1c2nc3n(c2C(=O)c2nc4n(c21)CCCC4)CCC3 | 0.95 | 0.79 | 1.27 |
| O=C1c2nc3n(c2C(=O)c2nc4n(c21)CCCCC4)CCCCC3 | 1.78 | 4.46 | > 5 |
| CCCCn1cnc2c1C(=O)c1nc3n(c1C2=O)CCCC3 | 1.28 | 1.35 | 2.12 |
